# Results collected from several papers.
# Read-out: cell growth or viability
SMILES,cell line,assay,setting,measurement,value
CC(C)c1ccccc1[C@@H]1CCCN1C1CC2(CCN(c3ccc(C(=O)NS(=O)(=O)c4ccc(NC[C@H]5CC[C@](C)(O)CC5)c([N+](=O)[O-])c4)c(Oc4cnc5[nH]ccc5c4)c3)CC2)C1,KMS-12-PE,ATP luminescence,48 h,IC50,0.86 nM
CN1Cc2c(N)cccc2C(=O)N1C1CCC(=O)NC1=O (stereo not drawn),MV4-11,CCK-8,96 h,IC50,< 330 nM
Cc1nc(Nc2ccc3c(c2)C(C)(C)C(=O)N3)c2ccccc2n1,BEAS-2B,MTT,,IC50,38400 nM
C=CC(=O)NC1CCN(c2ncc3ncnc(Nc4ccc(Oc5ccc6c(c5)ncn6C)c(C)c4)c3n2)CC1,647-V,,,EC50,2320 nM
Cc1nc(Nc2ccc3c(c2)CC(=O)N3)c2ccccc2n1,BEAS-2B,MTT,,IC50,8760 nM
C=CC(=O)N1C[C@@H](n2nc(C#Cc3c(F)cc4c(ncn4C4CC4)c3F)c(C(N)=O)c2NC)C[C@@H]1COC,RBE,MTT,72 h,IC50,> 1000 nM
Cc1noc2c1-c1ccccc1C(c1ccc(Cl)cc1)=N[C@H]2CC(N)=O,MV4-11,ATP luminescence,72 h,IC50,412 nM
C[C@@H]1CN(c2ccc(-c3cc(C(=O)NCCOCCOCCOCCOCCNC(=O)Cn4cc(-c5[nH]cc(C(=O)N[C@@H](CC(N)=O)c6ccc(F)c(Cl)c6)c5-c5ccc(Cl)cc5F)cn4)ccc3F)cc2NC(=O)c2c[nH]c(=O)cc2C(F)(F)F)C[C@H](C)N1C,MV4-11,,"4.64 µM, 5 days",viability,27%
Cc1nc(Nc2ccc3c(c2)/C(=C/c2ccccc2)C(=O)N3C)c2ccccc2n1,BEAS-2B,MTT,,IC50,20100 nM
Cn1cc(-n2cnc3c(NCc4nc5cc(Cl)c(Cl)cc5[nH]4)nc(N4CCOCC4)nc32)cn1,MDA-MB-468,,5 days,EC50,9.21 nM
Cc1c(C(=O)O)ccc2c3n(nc12)[C@@H]1[C@H](C3)N(CC2CC2)[C@@]2(C(=O)Nc3cc(Cl)ccc32)[C@H]1c1cccc(Cl)c1F,human Fibroblast,ATP luminescence,,IC50,12 nM
Cc1nc(Nc2ccc3c(c2)/C(=C/c2ccccc2C)C(=O)N3)c2ccccc2n1,BEAS-2B,MTT,,IC50,8740 nM
CC1(C)CCC(CN2CCN(c3ccc(C(=O)NS(=O)(=O)c4ccc(NCC5CCOCC5)c([N+](=O)[O-])c4)c(Oc4cnc5[nH]ccc5c4)c3)CC2)=C(c2ccc(Cl)cc2)C1,MV4-11,ATP luminescence,48 h,IC50,12 nM
C[C@@H]1CN(c2ccc(-c3cc(C(=O)NCCOCCOCCOCCOCCOCCOCCNC(=O)/C=C/c4[nH]cc(C(=O)N[C@@H](CC(N)=O)c5ccc(F)c(Cl)c5)c4-c4ccc(Cl)cc4F)ccc3F)cc2NC(=O)c2ccc(F)cc2C(F)(F)F)C[C@H](C)N1C,MV4-11,,"4.64 µM, 5 days",viability,43.9%
COc1cc2ncnc(Nc3ccc4c(c3)/C(=C/c3ccccc3)C(=O)N4)c2cc1OC,BEAS-2B,MTT,,IC50,17500 nM
